Assay outcomes as filed in PubChem.
Sampled rows, rich in hits. Any-hit rate of the full collection: about 1.6%.
DNA FID counter: fluorescent intercalator displacement, NS3 helicase counter-screen | 290,000 compounds, 0.17% hits | inhibition, % at 7.9 µM | DNA fluorescent intercalator displacement, fluorescence | AID 1845; in the data active = inhibition above about 37%;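 note: 0% = vehicle and 100% = reference compound; higher means more ethidium bromide displaced from hairpin DNA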
RAD54 branch: RAD54 (human) branch migration inhibition. Q92698. RAD54 Holliday junction branch migration, FAM/BHQ fluorescence. inhibition, % at 10.4 µM. 360,000 compounds, 0.14% hits. AID 602329;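 active = mean normalized replicate activity at least 40 and at least half of replicates scoring 40 or more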;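 note: 0% = median of neutral control wells and 100% = median of positive control wells; inhibitors cause a drop in the FAM fluorescence signal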
Neddylation inh: cullin neddylation inhibition; P61081+Q13564; TR-FRET cullin neddylation, biochemical; calls only at 25 µM; 360,000 compounds, 0.58% hits; in the data active = inhibition above about 36%
RAD52 inh: inhibitors of human RAD52 DNA annealing | P43351 | recombinant RAD52 DNA annealing, FRET fluorescence | inhibition, % at 18.7 µM | 360,000 compounds, 0.46% hits | AID 651710;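 active = every replicate showing at least 50% inhibition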
Target sequence (P43351 whole entry, looked up): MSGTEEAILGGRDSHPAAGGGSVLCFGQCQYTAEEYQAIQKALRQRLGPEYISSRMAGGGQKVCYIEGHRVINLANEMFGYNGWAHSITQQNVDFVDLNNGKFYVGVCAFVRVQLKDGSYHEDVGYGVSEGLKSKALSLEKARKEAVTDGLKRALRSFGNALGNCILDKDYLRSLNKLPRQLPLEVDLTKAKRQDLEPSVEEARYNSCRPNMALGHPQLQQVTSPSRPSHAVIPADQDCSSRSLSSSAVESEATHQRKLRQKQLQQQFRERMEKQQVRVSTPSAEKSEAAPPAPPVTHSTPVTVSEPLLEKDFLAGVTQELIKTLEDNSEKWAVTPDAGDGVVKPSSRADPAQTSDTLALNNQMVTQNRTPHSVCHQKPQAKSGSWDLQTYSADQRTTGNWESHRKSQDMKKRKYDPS
Apaf-1 inh: human Apaf-1 inhibition; 330,000 compounds, 0.71% hits; O14727; inhibition, % at 20 µM; reconstituted apoptosome caspase-3 activity, DEVD-Rh110 fluorescence; active = inhibition of at least 40% at 20 µM;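 note: plate controls were DMSO wells for no effect and DEVD-CHO caspase inhibitor wells for full effect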
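Assay system – apoptosome proteins · Medium – Hepes buffer, pH 7.5 · Also added – cytochrome c with DEVD-Rh110 · Timing – 30 min compound preincubation, 50 min activation, room temperature · Detection – Rh110 fluorescence, excitation 480 nm, emission 540 nm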
UBC13 inh: blocks human UBC13 polyubiquitin chain formation | P61088 | TR-FRET | inhibition, % at 20 µM | 330,000 compounds, 0.47% hits; in the data active = inhibition above about 45%, passing the limit was not always enough
Target sequence (P61088 whole entry, looked up): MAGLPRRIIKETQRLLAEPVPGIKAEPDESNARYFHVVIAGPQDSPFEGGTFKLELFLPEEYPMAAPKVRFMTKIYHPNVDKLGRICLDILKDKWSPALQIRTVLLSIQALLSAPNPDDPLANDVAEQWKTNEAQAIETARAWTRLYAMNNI
Neddyl conf: confirmation of human cullin neddylation inhibitors; calls only at 25 µM; shares compounds with Neddylation inh; TR-FRET cullin neddylation biochemical assay; 1,800 compounds, 13% hits; in the data active = inhibition above about 40%;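 note: neddylation substrate is the cullin 1 ring ligase complex with SKP2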
An asterisk follows results filed as active; i = inactive; nt = no result given; + = active, no number.

SMILES	DNA FID counter	RAD54 branch	Neddylation inh	RAD52 inh	Apaf-1 inh	UBC13 inh	Neddyl conf
C[C@H]1CN([C@@H](C)CO)C(=O)c2cc(NC(=O)c3ccncc3)ccc2O[C@@H]1CN(C)S(=O)(=O)c1cn(C)cn1	nt	5.4	nt	-3.1	nt	nt	nt
C[C@@H]1CN([C@@H](C)CO)C(=O)Cc2cc(NC(=O)Cn3cnnn3)ccc2O[C@@H]1CN(C)C(=O)Nc1ccccc1	nt	-1.0	nt	2.7	nt	nt	nt
C[C@H]1CN([C@@H](C)CO)C(=O)Cc2cc(NC(=O)NC3CCCCC3)ccc2O[C@@H]1CN(C)C(=O)NC1CCCCC1	nt	5.4	nt	7.7	nt	nt	nt
COc1ccc(NC(=O)NNC(=O)c2ccc3ccccc3c2O)c(OC)c1	-13.4	-14.0	+	-8.9	8.5	11.3	i
Cc1cc(=O)oc2cc(OCC(=O)Nc3c(C)n(C)n(-c4ccccc4)c3=O)c(Cl)cc12	nt	16.7	+	2.1	1.4	-4.2	i
COc1ccc(-c2cc(NCc3ccccn3)n3ncnc3n2)cc1	-4.4	-4.1	+	nt	-1.9	3.3	i
CC(NC(=O)C1=CC=CN2CCS(=O)(=O)N=C12)c1ccc(Cl)cc1Cl (stereo not drawn)	nt	-5.3	+	-10.8	-3.1	10.4	nt
COc1ccc(-c2ccc3c(c2)O[C@H](CN(C)CC2CCOCC2)[C@H](C)CN([C@@H](C)CO)S3(=O)=O)cc1	nt	3.9	nt	-0.4	nt	nt	nt
COc1cccc(NC(=O)Nc2ccc3c(c2)C(=O)N(C)C[C@H](OC)[C@@H](C)CN(C)[C@@H](C)CO3)c1	nt	1.7	nt	79.2*	nt	nt	nt
Cc1ccc(C(=O)c2oc3ccccc3c2NC(=O)c2cc(-c3cc(C)ccc3O)n[nH]2)cc1	-6.2	-3.6	+	-11.3	-11.3	-21.5	i
CC1CN(C)C(C)c2c1oc1ccc([N+](=O)[O-])cc21 (stereo not drawn)	2.4	nt	i	21.4	-7.9	6.0	nt
COc1ccc2c3c(n(C)c2c1)[C@H](CO)N(C(=O)C1CCCC1)CC31CN(Cc2cccc(F)c2)C1	nt	nt	nt	-3.7	nt	nt	nt
Cc1noc(C)c1S(=O)(=O)Nc1ccc2c(c1)C(=O)N([C@@H](C)CO)C[C@@H](C)[C@@H](CN(C)C(=O)Nc1ccc(F)cc1)OCCCC[C@@H](C)O2	nt	0.6	nt	-1.1	nt	nt	nt
COCCNC(=O)[C@H]1[C@H](CO)[C@H]2Cn3c(cccc3=O)[C@H]2N1Cc1ccccc1OC	nt	nt	nt	-10.6	nt	nt	nt
O=C(C[C@@H]1C=C[C@@H](NC(=O)Nc2ccccc2)[C@H](CO)O1)NCc1ccccn1	nt	3.4	nt	-8.1	nt	nt	nt
CCNC(=O)C[C@@H]1CC[C@@H]2[C@@H](COc3ccc(NC(=O)Nc4ccccc4OC)cc3C(=O)N2C)O1	nt	9.0	nt	-18.0	nt	nt	nt
Cc1nc(C(=O)N/N=C/c2[nH]ncc2Br)cs1	-5.6	nt	+	-9.5	-4.8	1.1	i
CC(=O)Nc1cc(-c2ccc(C(=O)N3CCOCC3)cc2)cn2c(-c3ccc(S(C)(=O)=O)cc3)cnc12	nt	4.2	+	-8.0	nt	nt	i
C/C=C/c1ccc([C@@H]2[C@@H](CN(CC)C(C)=O)N(S(C)(=O)=O)[C@H]2CO)cc1	nt	7.9	nt	-8.8	nt	nt	nt
Cc1ccc(NS(=O)(=O)c2cccs2)nc1	-2.3	11.5	+	-24.9	-6.8	2.8	i
Cc1cccc(NS(=O)(=O)c2cccs2)n1	2.1	-10.1	+	-14.7	-3.9	-1.1	i
C[C@@H]1CN([C@@H](C)CO)C(=O)c2cc(NC(=O)Nc3ccc4c(c3)OCO4)ccc2O[C@@H](C)CCCCO[C@@H]1CN(C)C(=O)C1CCCCC1	nt	-2.1	nt	8.9	nt	nt	nt
O=C(NC1CCCc2ccccc21)c1cccc(Br)c1 (stereo not drawn)	-5.4	nt	i	5.1	4.7	-3.7	nt
CC1=NN(c2ccc(Cl)cc2)C(=O)C1	-2.0	nt	i	-4.0	39.3	-9.8	nt
Cc1ccc2nc(C)cc(C(=O)OCC(=O)Nc3cccnc3Cl)c2c1	-19.5	nt	+	-2.3	-0.8	6.8	i
SMILES	DNA FID counter	RAD54 branch	Neddylation inh	RAD52 inh	Apaf-1 inh	UBC13 inh	Neddyl conf
COc1c(Cl)cccc1-c1cn2ccc(C)cc2n1	-6.5	nt	+	0.8	-4.9	8.9	i
C[C@@H]1CCCCO[C@H](CN(C)Cc2ccc(C(=O)O)cc2)[C@@H](C)CN([C@H](C)CO)C(=O)c2cc(NS(=O)(=O)c3ccccc3)ccc2O1	nt	-3.6	nt	nt	nt	nt	nt
CCOC(=O)C1Nc2ccc(C(F)(F)F)cc2C2c3ccccc3CC12 (stereo not drawn)	nt	1.0	i	-7.4	29.3	23.3	nt
CCCCC(O)(CCN1CCOCC1)c1ccc(Cl)cc1 (stereo not drawn)	49.2*	-3.0	i	-9.8	-9.6	7.7	nt
O=C1C=C(Nc2ccc(F)cc2)c2ccccc2C1=O	nt	-7.2	i	-9.2	87.1*	-255.8	nt
COc1cc(/C=N/Nc2nc3ccccc3[nH]2)cc(Br)c1OCC(=O)N(C)C	-5.0	12.8	+	-6.4	9.7	-24.8	+
Cc1ccc(C(=O)Nc2sc3c(c2C(=O)O)CCCC3)o1	-21.1	-7.0	+	-7.5	3.5	-5.0	nt
O=S(=O)(c1cccs1)N1CN(Cc2ccccc2)c2nc3ccccc3nc21	-5.0	nt	+	nt	11.3	-3.4	i
Cc1cc(=O)oc2cc(OCC(=O)NC3(C#N)CCCCC3)c(Cl)cc12	nt	7.6	+	-3.4	-1.1	-1.2	i
COc1ccc(C(=O)Nc2ccc(NC(=O)c3cccs3)cc2)cc1Cl	-0.5	nt	+	2.8	-17.4	-12.7	i
COc1ccc(/C=N/NC(=O)c2ccccc2O)cc1Cn1cc(Cl)cn1	-9.1	-13.8	+	nt	9.4	-4.3	+
CNC(=O)c1c(NC(=O)c2ccco2)sc2c1CCCC2	-8.7	10.6	+	-3.9	5.6	-11.1	nt
Cc1cc(=O)oc2cc(NC(=O)C(C)Oc3ccc(F)cc3)ccc12 (stereo not drawn)	nt	1.3	+	-21.3	5.7	5.1	nt
COc1ccc(OC)c(NC(=O)Nc2ccc(O)c3ccccc23)c1	nt	-7.1	+	-0.3	21.7	-2.3	nt
CCCOc1ccc(-c2cc(C(F)(F)F)c(C#N)c(SCC(=O)O)n2)cc1	-31.9	nt	+	8.6	7.0	-17.7	i
CN1C(=O)c2cc(NC(=O)c3cccc(F)c3)ccc2OC[C@@H]2O[C@H](CC(=O)NCc3ccccc3)CC[C@@H]21	nt	-5.0	nt	nt	nt	nt	nt
Cc1[nH]n(-c2ccc(Br)cc2)c(=O)c1/C=N/NC(=O)c1ccccc1	-11.7	8.7	i	-11.6	15.9	-29.2	nt
COc1ccccc1OCC(=O)/C=C1/N(C)c2ccccc2C1(C)C	-19.7	nt	+	-246.5	8.6	-8.6	i
O=S(=O)(c1cccs1)N1CCCCN2[C@H](CO)[C@H](c3ccc(-c4ccccc4)cc3)[C@@H]2C1	nt	0.6	nt	-24.1	nt	nt	nt
COc1ccccc1C(=O)NC(=O)CSc1nnc2ccccn12	nt	0.4	+	-6.0	-12.8	4.8	i
COc1ccc(CN(C)C[C@H]2Oc3ccc(NS(=O)(=O)c4ccc(C)cc4)cc3C(=O)N([C@@H](C)CO)C[C@@H]2C)cc1	nt	2.5	nt	12.6	nt	nt	nt
Cc1ccccc1NC(=O)Nc1ccc2c(c1)C(=O)N(C)[C@H]1CC[C@@H](CC(=O)O)O[C@H]1CO2	nt	-8.0	nt	nt	nt	nt	nt
O=C(Nc1ccc2nc(-c3ccco3)[nH]c2c1)c1cccs1	-6.2	2.0	+	nt	-1.7	-1.1	i
